Reference: ChEMBL document CHEMBL4359831, “Chemoproteomics of an Indole-Based Quinone Epoxide Identifies Druggable Vulnerabilities in Vancomycin-Resistant Staphylococcus aureus” (J Med Chem, 2019)
Converted amounts (≈) assume the structure as drawn. One block for each compound: values may come before it. The source made the active and inactive calls. No cut-off for these calls is given here.

What was measured:
Staphylococcus aureus [1] = assay: Antibacterial activity against Staphylococcus aureus ATCC 29213 after 16 to 18 hrs by CLSI M07-A10 protocol based dilution method; format: functional
How it was run: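 MIC against ATCC 29213 determined by a previously described protocol; values in μg/mL.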

[2] = L-cysteine reactivity in pH 7.4 phosphate buffer assessed as compound remaining at 100 uM incubated for 1 hr by HPLC analysis
[3] = L-cysteine reactivity in pH 7.4 phosphate buffer assessed as pseudo first order rate constant at 100 uM measured at 10 mins time interval up to 60 mins by HPLC analysis
[4] = L-cysteine reactivity in pH 7.4 phosphate buffer at 100 uM preincubated for 1 hr followed by mono-bromobimane addition and measured after 30 mins by fluorescence based competition assay
Staphylococcus aureus [5] = assay: Antibacterial activity against vancomycin-resistant Staphylococcus aureus SA-71080 after 16 to 18 hrs by CLSI M07-A10 protocol based dilution method; format: functional
Staphylococcus aureus [6] = assay: Antibacterial activity against vancomycin-resistant Staphylococcus aureus SA-HIP-15178 after 16 to 18 hrs by CLSI M07-A10 protocol based dilution method; format: functional
Staphylococcus aureus [7] = assay: Antibacterial activity against vancomycin-resistant Staphylococcus aureus SA-HIP-14300 after 16 to 18 hrs by CLSI M07-A10 protocol based dilution method; format: functional
Staphylococcus aureus [8] = assay: Antibacterial activity against vancomycin-resistant Staphylococcus aureus SA-HIP-11983 after 16 to 18 hrs by CLSI M07-A10 protocol based dilution method; format: functional
Staphylococcus aureus [9] = assay: Antibacterial activity against vancomycin-resistant Staphylococcus aureus HIP11714 after 16 to 18 hrs by CLSI M07-A10 protocol based dilution method; format: functional
Staphylococcus aureus [10] = assay: Antibacterial activity against vancomycin-resistant Staphylococcus aureus HIP14300 after 16 to 18 hrs by CLSI M07-A10 protocol based dilution method; format: functional
Staphylococcus aureus [11] = assay: Antibacterial activity against vancomycin-resistant Staphylococcus aureus 1002434 after 16 to 18 hrs by CLSI M07-A10 protocol based dilution method; format: functional
Staphylococcus aureus [12] = assay: Antibacterial activity against vancomycin-resistant Staphylococcus aureus AIS100050 after 16 to 18 hrs by CLSI M07-A10 protocol based dilution method; format: functional
Staphylococcus aureus [13] = assay: Bactericidal activity against vancomycin-resistant Staphylococcus aureus HIP11714 at 10 times MIC measured up to 24 hrs by time kill assay; format: functional, organism-based
Staphylococcus aureus [14] = assay: Bactericidal activity against Staphylococcus aureus ATCC 29213 at 1 to 10 times MIC preincubated up to 24 hrs under shaking condition followed by bacterial plating on Tryptic Soy agar and measured after 18 to 20 hrs by time kill assay; format: functional, organism-based
[15] = Selectivity index, ratio of CC50 for African green monkey Vero cells to MIC90 for Staphylococcus aureus ATCC 29213; format: toxicity; conditions: read-out: Selectivity Index
Staphylococcus aureus [16] = assay: Binding affinity to Staphylococcus aureus ATCC 29213 C-terminal His6-tagged MarR_05815 C12A mutant expressed in Escherichia coli BL21(DE3) cells up to 100 uM incubated for 1 hr by Rhodamine azide fluorescence dependent gel-based ABPP assay
How it was run: (§1)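 Recombinant His-tagged protein purified from E. coli by Ni-NTA affinity chromatography; wild-type and Cys-to-Ala variant treated with increasing alkyne quinone-epoxide probe (0–100 μM) for 1 h. Then Cu-catalysed click reaction with rhodamine-azide, SDS-PAGE resolution, and in-gel fluorescence visualisation of probe labelling.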

Staphylococcus aureus [17] = assay: Binding affinity to Staphylococcus aureus ATCC 29213 C-terminal His6-tagged MarR_12840 C61A mutant expressed in Escherichia coli BL21(DE3) cells up to 100 uM incubated for 1 hr by Rhodamine azide fluorescence dependent gel-based ABPP assay; how it was run: as §1
Escherichia coli [18] = assay: Binding affinity to soluble protein in Escherichia coli ATCC 25922 cell lysates after 1 hr by Rhodamine azide fluorescence dependent gel-based ABPP assay; format: functional; conditions: Lysate
Staphylococcus aureus [19] = assay: Binding affinity to soluble protein in Staphylococcus aureus ATCC 29213 cells after 1 hr by Rhodamine azide fluorescence dependent gel-based ABPP assay; format: functional, organism-based
How it was run: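 Live S. aureus cultures were treated with probe (10 μM, 1 h), then lysed and fractionated into soluble and membrane proteomes. Labelling was assessed by rhodamine-azide click and SDS-PAGE fluorescence.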

Staphylococcus aureus [20] = assay: Binding affinity to Staphylococcus aureus ATCC 29213 C-terminal His6-tagged MarR_05815 (Cys12 residue) expressed in Escherichia coli BL21(DE3) cells up to 100 uM incubated for 1 hr by Rhodamine azide fluorescence dependent gel-based ABPP assay
How it was run: (§2)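 Recombinant His-tagged MarR proteins were purified from E. coli by Ni-NTA, as wild type and as Cys→Ala variants (C61A MarR_12840; C12A MarR_05815). Proteins were labelled with probe at 0–100 μM for 1 h, then click with rhodamine-azide and SDS-PAGE fluorescence read-out.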

Escherichia coli [21] = assay: Binding affinity to membrane protein in Escherichia coli ATCC 25922 cell lysates after 1 hr by Rhodamine azide fluorescence dependent gel-based ABPP assay; format: functional; conditions: Lysate
Staphylococcus aureus [22] = assay: Cysteine reactivity in iodoacetamide treated Staphylococcus aureus ATCC 29213 cell lysates at 10 uM incubated for 1 hr by Rhodamine azide fluorescence dependent gel-based competitive ABPP assay; format: subcellular; conditions: Cell lysate
How it was run: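 Fractionated S. aureus soluble and membrane lysates were pretreated with excess iodoacetamide (10 mM), then chased with probe (10 μM). Read-out was rhodamine-azide click and SDS-PAGE in-gel fluorescence.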

Escherichia coli [23] = assay: Binding affinity to membrane protein in Escherichia coli ATCC 25922 cells after 1 hr by Rhodamine azide fluorescence dependent gel-based ABPP assay; format: functional, organism-based
Escherichia coli [24] = assay: Binding affinity to soluble protein in Escherichia coli ATCC 25922 cells after 1 hr by Rhodamine azide fluorescence dependent gel-based ABPP assay; format: functional, organism-based
Staphylococcus aureus [25] = assay: Binding affinity to membrane protein in Staphylococcus aureus ATCC 29213 cell lysates after 1 hr by Rhodamine azide fluorescence dependent gel-based ABPP assay; format: functional; conditions: Lysate
How it was run: (§3)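 S. aureus soluble or fractionated membrane lysates were incubated 1 h with alkyne probe (0.01–100 μM), then Cu-catalysed click with rhodamine-azide. Proteomes were resolved by SDS-PAGE and visualised by in-gel fluorescence (gel-based ABPP).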

Staphylococcus aureus [26] = assay: Binding affinity to Staphylococcus aureus ATCC 29213 C-terminal His6-tagged MarR_12840 (Cys61 residue) expressed in Escherichia coli BL21(DE3) cells up to 100 uM incubated for 1 hr by Rhodamine azide fluorescence dependent gel-based ABPP assay; how it was run: as §2
Staphylococcus aureus [27] = assay: Binding affinity to soluble protein in Staphylococcus aureus ATCC 29213 cell lysates after 1 hr by Rhodamine azide fluorescence dependent gel-based ABPP assay; format: functional; conditions: Lysate; how it was run: as §3

Structure (SMILES): COc1ccc(C23OC2C(=O)c2c(ccc4c5ccccc5n(C(C)C)c24)C3=O)cc1 (centres undefined)
- MIC (Staphylococcus aureus [1]): > 64 mg/L

Structure (SMILES): Cc1cc2c([nH]c3ccccc32)c2c1C(=O)C1OC1C2=O (centres undefined)
- Activity [2]: 86%
- MIC (Staphylococcus aureus [1]): > 16 mg/L

Structure (SMILES): CCc1cc2c3ccccc3n(C(C)C)c2c2c1C(=O)C1OC1C2=O (centres undefined)
- Activity [2]: 88%
- MIC (Staphylococcus aureus [1]): 64 mg/L (≈ 192 µM)

Structure (SMILES): CC(C)n1c2ccccc2c2ccc3c(c21)C(=O)C1OC1(c1ccccc1)C3=O (centres undefined)
- K [3]: 0.78 ×10⁻² /min
- Activity [4]: Active
- MIC (Staphylococcus aureus [1]): > 64 mg/L

Structure (SMILES): CN[C@H](CC(C)C)C(=O)N[C@H]1C(=O)N[C@@H](CC(N)=O)C(=O)N[C@H]2C(=O)N[C@H]3C(=O)N[C@H](C(=O)N[C@H](C(=O)O)c4cc(O)cc(O)c4-c4cc3ccc4O)[C@H](O)c3ccc(c(Cl)c3)Oc3cc2cc(c3O[C@@H]2O[C@H](CO)[C@@H](O)[C@H](O)[C@H]2O[C@H]2C[C@](C)(N)[C@H](O)[C@H](C)O2)Oc2ccc(cc2Cl)[C@H]1O [VANCOMYCIN]
- MIC (Staphylococcus aureus [5]): 32 to 64 mg/L (≈ 22.1 to 44.2 µM)
- MIC (Staphylococcus aureus [6]): 32 to 64 mg/L (≈ 22.1 to 44.2 µM)
- MIC (Staphylococcus aureus [7]): > 64 mg/L
- MIC (Staphylococcus aureus [8]): 32 to 64 mg/L (≈ 22.1 to 44.2 µM)
- MIC (Staphylococcus aureus [9]): > 64 mg/L
- MIC (Staphylococcus aureus [10]): > 64 mg/L
- MIC (Staphylococcus aureus [11]): > 64 mg/L
- MIC (Staphylococcus aureus [12]): 32 to 64 mg/L (≈ 22.1 to 44.2 µM)

Structure (SMILES): CC(C)n1c2ccccc2c2ccc3c(c21)C(=O)C1OC1(c1ccc(Br)cc1)C3=O (centres undefined)
- MIC (Staphylococcus aureus [1]): > 64 mg/L

Structure (SMILES): CCCCCCCCCC(=O)N[C@@H](Cc1c[nH]c2ccccc12)C(=O)N[C@@H](CC(N)=O)C(=O)N[C@@H](CC(=O)O)C(=O)N[C@@H]1C(=O)NCC(=O)N[C@@H](CCCN)C(=O)N[C@H](CC(=O)O)C(=O)N[C@H](C)C(=O)N[C@@H](CC(=O)O)C(=O)NCC(=O)N[C@H](CO)C(=O)N[C@@H]([C@@H](C)CC(=O)O)C(=O)N[C@@H](CC(=O)c2ccccc2N)C(=O)O[C@@H]1C
- Activity (Staphylococcus aureus [13]): Active

Structure (SMILES): C#CCCCn1c2ccccc2c2ccc3c(c21)C(=O)C1OC1C3=O (centres undefined)
- Activity (Staphylococcus aureus [16]): inactive
- Activity (Staphylococcus aureus [17]): inactive
- Activity (Escherichia coli [18]): Active
- Activity (Staphylococcus aureus [19]): Active
- Activity (Staphylococcus aureus [20]): Dose-dependent effect
- Activity (Escherichia coli [21]): Active
- Activity (Staphylococcus aureus [22]): inactive
- Activity (Escherichia coli [23]): inactive
- Activity (Escherichia coli [24]): inactive
- Activity (Staphylococcus aureus [25]): Active
- Activity (Staphylococcus aureus [26]): Dose-dependent effect
- Activity [4]: Active
- Activity (Staphylococcus aureus [27]): Dose-dependent effect
- MIC (Staphylococcus aureus [1]): 1 mg/L (≈ 3.04 µM)

Structure (SMILES): C#CCCCn1c2ccccc2c2ccc3c(c21)C(=O)C1OC1(c1ccccc1)C3=O (centres undefined)
- Activity (Staphylococcus aureus [19]): Active
- Activity (Staphylococcus aureus [25]): Active
- Activity [4]: Active
- Activity (Staphylococcus aureus [27]): inactive
- MIC (Staphylococcus aureus [1]): > 64 mg/L

Second part, led by results:

- Activity [2]: 27%
- MIC (Staphylococcus aureus [1]): 4 mg/L (≈ 14.4 µM)
Structure (SMILES): Cn1c2ccccc2c2ccc3c(c21)C(=O)C1OC1C3=O (centres undefined)

- Activity [2]: 93%
- MIC (Staphylococcus aureus [1]): 2 mg/L (≈ 6.55 µM)
Structure (SMILES): CCn1c2ccccc2c2cc(C)c3c(c21)C(=O)C1OC1C3=O (centres undefined)

- Activity [2]: 33%
- MIC (Staphylococcus aureus [1]): 4 mg/L (≈ 15.2 µM)
Structure (SMILES): O=C1c2ccc3c([nH]c4ccccc43)c2C(=O)C2OC12 (centres undefined)

- Activity [2]: 57%
- MIC (Staphylococcus aureus [1]): 2 mg/L (≈ 5.89 µM)
Structure (SMILES): O=C1c2ccc3c4ccccc4n(-c4ccccc4)c3c2C(=O)C2OC12 (centres undefined)

- Activity [2]: 33%
- MIC (Staphylococcus aureus [1]): 2 mg/L (≈ 6.87 µM)
Structure (SMILES): CCn1c2ccccc2c2ccc3c(c21)C(=O)C1OC1C3=O (centres undefined)

- Activity [2]: 84%
- MIC (Staphylococcus aureus [1]): 4 mg/L (≈ 12.5 µM)
Structure (SMILES): Cc1cc2c3ccccc3n(C(C)C)c2c2c1C(=O)C1OC1C2=O (centres undefined)

- MIC (Staphylococcus aureus [1]): 0.0625 mg/L (≈ 0.164 µM)
Structure (SMILES): CC(C)n1c2ccccc2c2ccc3c(c21)C(=O)C1(c2ccccc2)OC1C3=O (centres undefined)
- Activity (Staphylococcus aureus [14]): Active
- selectivity ratio [15]: > 200

- MIC (Staphylococcus aureus [1]): 0.5 mg/L (≈ 1.22 µM)
Structure (SMILES): COc1ccc(C23OC2C(=O)c2ccc4c5ccccc5n(C(C)C)c4c2C3=O)cc1 (centres undefined)

- MIC (Staphylococcus aureus [1]): 1 mg/L (≈ 2.17 µM)
Structure (SMILES): CC(C)n1c2ccccc2c2ccc3c(c21)C(=O)C1(c2ccc(Br)cc2)OC1C3=O (centres undefined)
